Test results as given in paper PMC7249612 (Biochemistry, 2016).

Experiments:
[1] = test system: LoxA; assay: LoxA inhibition, manual cuvette assay; type: biochemical, Pseudomonas aeruginosa; conditions: for single-point screen inhibition percentage, LoxA: 25 μM inhibitor, 10 μM AA; for selectivity for LoxA versus human LOX isozymes: from single-point screens at 25 μM
[2] = molecular target: T1, 5-LOX (Homo sapiens, UniProt P09917); assay: Human LOX isozyme specificity screen, 5-LOX; type: biochemical; conditions: 25 μM inhibitor, 10 μM AA
T1 sequence (P09917 1-674): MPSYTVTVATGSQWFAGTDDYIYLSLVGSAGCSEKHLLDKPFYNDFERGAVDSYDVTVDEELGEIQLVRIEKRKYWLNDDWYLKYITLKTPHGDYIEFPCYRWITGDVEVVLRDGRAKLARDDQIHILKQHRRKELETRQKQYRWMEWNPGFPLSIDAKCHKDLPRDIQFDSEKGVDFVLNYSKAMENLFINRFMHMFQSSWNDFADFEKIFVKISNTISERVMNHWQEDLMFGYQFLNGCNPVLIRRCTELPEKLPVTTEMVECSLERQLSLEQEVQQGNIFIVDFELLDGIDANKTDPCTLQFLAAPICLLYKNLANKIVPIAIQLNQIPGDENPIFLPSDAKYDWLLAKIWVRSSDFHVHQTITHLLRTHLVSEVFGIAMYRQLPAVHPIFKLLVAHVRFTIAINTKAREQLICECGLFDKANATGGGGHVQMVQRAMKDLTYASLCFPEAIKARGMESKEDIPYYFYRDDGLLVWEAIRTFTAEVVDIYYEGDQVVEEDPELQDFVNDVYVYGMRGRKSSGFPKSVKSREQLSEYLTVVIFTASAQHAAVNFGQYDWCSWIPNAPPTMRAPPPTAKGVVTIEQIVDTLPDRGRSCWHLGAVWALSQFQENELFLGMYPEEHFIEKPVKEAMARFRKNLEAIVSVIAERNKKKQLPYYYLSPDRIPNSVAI

[3] = molecular target: T2, 12-LOX (Homo sapiens, UniProt P18054); assay: Human LOX isozyme specificity screen, 12-LOX; type: biochemical; conditions: 25 μM inhibitor, 10 μM AA
T2 sequence (P18054 1-663): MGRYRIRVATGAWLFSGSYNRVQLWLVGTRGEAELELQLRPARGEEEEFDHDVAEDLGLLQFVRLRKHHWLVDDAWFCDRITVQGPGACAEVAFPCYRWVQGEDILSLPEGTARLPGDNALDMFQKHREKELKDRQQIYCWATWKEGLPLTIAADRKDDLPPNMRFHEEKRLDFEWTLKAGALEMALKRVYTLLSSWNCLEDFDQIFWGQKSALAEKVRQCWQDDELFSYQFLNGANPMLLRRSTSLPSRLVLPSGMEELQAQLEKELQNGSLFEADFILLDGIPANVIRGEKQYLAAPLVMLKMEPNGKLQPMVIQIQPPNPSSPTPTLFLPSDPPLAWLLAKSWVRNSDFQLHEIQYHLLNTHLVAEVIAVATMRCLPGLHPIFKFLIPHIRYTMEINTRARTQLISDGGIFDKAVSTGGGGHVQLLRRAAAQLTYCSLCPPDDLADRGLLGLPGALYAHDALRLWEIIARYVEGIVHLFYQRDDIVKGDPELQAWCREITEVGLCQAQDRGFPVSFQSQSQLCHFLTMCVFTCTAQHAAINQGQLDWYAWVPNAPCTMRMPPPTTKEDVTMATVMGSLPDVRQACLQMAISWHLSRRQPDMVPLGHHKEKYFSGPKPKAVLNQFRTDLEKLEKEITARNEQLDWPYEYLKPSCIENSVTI

[4] = molecular target: T3, 15-LOX-1 (Homo sapiens, UniProt P16050); assay: Human LOX isozyme specificity screen, 15-LOX-1; type: biochemical; conditions: 25 μM inhibitor, 10 μM AA
T3 sequence (P16050 1-662): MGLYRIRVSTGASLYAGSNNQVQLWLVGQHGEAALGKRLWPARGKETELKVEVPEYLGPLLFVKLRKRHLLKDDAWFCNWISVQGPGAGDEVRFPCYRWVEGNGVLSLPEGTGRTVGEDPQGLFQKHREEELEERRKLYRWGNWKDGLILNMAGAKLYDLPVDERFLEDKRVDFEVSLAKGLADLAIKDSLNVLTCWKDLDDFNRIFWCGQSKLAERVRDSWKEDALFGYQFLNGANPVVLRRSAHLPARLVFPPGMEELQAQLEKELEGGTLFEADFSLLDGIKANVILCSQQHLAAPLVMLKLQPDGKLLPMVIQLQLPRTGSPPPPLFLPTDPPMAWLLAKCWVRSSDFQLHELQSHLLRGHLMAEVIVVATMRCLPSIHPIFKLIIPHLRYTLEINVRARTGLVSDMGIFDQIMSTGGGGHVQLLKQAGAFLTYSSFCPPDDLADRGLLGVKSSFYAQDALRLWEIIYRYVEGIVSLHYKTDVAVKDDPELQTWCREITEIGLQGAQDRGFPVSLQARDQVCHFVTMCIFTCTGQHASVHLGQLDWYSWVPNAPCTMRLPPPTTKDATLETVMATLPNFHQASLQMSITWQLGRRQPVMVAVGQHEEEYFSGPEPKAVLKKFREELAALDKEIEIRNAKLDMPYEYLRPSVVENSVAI

[5] = molecular target: T4, 15-LOX-2 (Homo sapiens, UniProt O15296); assay: Human LOX isozyme specificity screen, 15-LOX-2; type: biochemical; conditions: 25 μM inhibitor, 10 μM AA
T4 sequence (O15296 1-676): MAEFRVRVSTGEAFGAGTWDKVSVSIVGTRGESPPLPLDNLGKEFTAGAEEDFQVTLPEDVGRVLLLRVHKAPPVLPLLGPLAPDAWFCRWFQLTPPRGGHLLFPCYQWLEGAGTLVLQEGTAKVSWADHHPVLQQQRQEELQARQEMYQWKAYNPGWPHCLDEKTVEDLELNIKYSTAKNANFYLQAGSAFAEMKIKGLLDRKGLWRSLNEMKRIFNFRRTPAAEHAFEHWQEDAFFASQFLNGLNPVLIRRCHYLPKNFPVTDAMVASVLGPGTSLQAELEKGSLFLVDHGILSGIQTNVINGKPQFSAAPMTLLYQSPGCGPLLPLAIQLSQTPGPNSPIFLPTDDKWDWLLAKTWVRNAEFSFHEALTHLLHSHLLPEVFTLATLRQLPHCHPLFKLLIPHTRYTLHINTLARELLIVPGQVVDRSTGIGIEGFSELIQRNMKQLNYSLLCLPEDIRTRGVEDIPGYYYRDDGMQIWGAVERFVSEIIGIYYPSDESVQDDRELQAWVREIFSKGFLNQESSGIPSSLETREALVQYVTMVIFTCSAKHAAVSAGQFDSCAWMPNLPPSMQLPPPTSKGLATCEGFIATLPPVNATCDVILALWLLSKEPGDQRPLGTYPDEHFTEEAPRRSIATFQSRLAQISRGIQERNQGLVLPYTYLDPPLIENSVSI

[6] = test system: LoxA; assay: LoxA substrate preference; type: biochemical, Pseudomonas aeruginosa; conditions: initial rate at 10 μM substrate, pH 7.0, relative to AA
Summary of the method: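 His6-tagged LoxA was expressed in E. coli BL21(DE3), purified on Ni-NTA, and dosed by iron content. About 7 nM enzyme started each reaction. Each fatty acid substrate was C18 HPLC-purified and used at 10 μM in 25 mM HEPES pH 7.0 without Triton X-100. Initial rate of conjugated diene formation was followed at 234 nm (ε 25000 M−1cm−1) and expressed relative to the AA rate.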

| Compound | IC50 value against LoxA ([1]; compared with the human enzymes) | single-point screen inhibition percentage, 5-LOX [2] [%] | single-point screen inhibition percentage, 12-LOX [3] [%] | single-point screen inhibition percentage, 15-LOX-l [4] [%] | single-point screen inhibition percentage, LoxA [1] [%] | single-point screen inhibition percentage, 15-LOX-2 [5] [%] | selectivity for LoxA versus human LOX isozymes [1] | % AA Rate (10 μM) [6] | IC50 ([1]; read-out: LoxA IC50, manual cuvette assay, pH 7.0, 10 μM AA) [µM] |
| --- | --- | --- | --- | --- | --- | --- | --- | --- | --- |
| CC(Cc1ccc(O)c(O)c1)C(C)Cc1ccc(O)c(O)c1 (stereo not shown) [NDGA, nordihydroguaiaretic acid, reference compound] | comparable to the values obtained against the human enzymes | – | – | – | – | – | – | – | – |
| O=C(CCCCCN1CCN(c2ccccc2-c2ccccc2)CC1)NC1CCCc2ccccc21 (stereo not shown) [NCGC00186032] | – | 78 | 36 | 57 | 87 | 5 | – | – | – |
| O=c1[nH]c2ccccc2n1C1CCN(CCCC(c2ccc(F)cc2)c2ccc(F)cc2)CC1 [NCGC00015802] | – | 80 | 50 | 69 | 90 | 16 | selectivity towards LoxA over 12-LOX, 15-LOX-1, and 15-LOX-2 | – | – |
| CCCCC/C=C\C/C=C\C/C=C\CCCCCCC(=O)O [DGLA, Dihomo-gamma-linolenic acid] | – | – | – | – | – | – | – | 44(10) % | – |
| Fc1ccc(C(c2ccc(F)cc2)N2CCN(C/C=C\c3ccccc3)CC2)cc1 [NCGC00018102] | – | 96 | 25 | 65 | 86 | 0 | selectivity towards LoxA over 12-LOX, 15-LOX-1, and 15-LOX-2 | – | 4.5 ± 0.4 |
| CC(C)(C)c1ccc(C(=O)CCCN2CCC(OC(c3ccccc3)c3ccccc3)CC2)cc1 [NCGC00164603] | – | 23 | 33 | 76 | 95 | 0 | – | – | – |
| CN[C@H]1CC[C@@H](c2ccc(Cl)c(Cl)c2)c2ccccc21.Cl [NCGC00092386] | – | 83 | 26 | 51 | 76 | 5 | – | – | – |
| Nc1ncnc2c1c(-c1ccc(Oc3ccccc3)cc1)cn2C1CCCC1 [NCGC00015280] | – | 42 | 38 | 51 | 86 | 0 | – | – | – |
| CC/C=C\C/C=C\C/C=C\C/C=C\C/C=C\CCCC(=O)O [EPA] | – | – | – | – | – | – | – | 61(10) % | – |
| CC/C=C\C/C=C\C/C=C\CCCCCCCC(=O)O [ALA] | – | – | – | – | – | – | – | 78(10) % | – |
| COC(=O)[C@H]1[C@H]2C[C@@H]3c4[nH]c5cc(OC)ccc5c4CCN3C[C@H]2C[C@@H](OC(=O)c2cc(OC)c(OC)c(OC)c2)[C@@H]1OC [NCGC00091250] | – | 37 | 23 | 57 | 69 | 5 | – | – | – |
| CC/C=C\C/C=C\C/C=C\C/C=C\C/C=C\C/C=C\CCC(=O)O [DHA] | – | – | – | – | – | – | – | 72(10) % | – |
| O=C1NCN(c2ccccc2)C12CCN(CCCC(c1ccc(F)cc1)c1ccc(F)cc1)CC2 [NCGC00015424] | – | 74 | 63 | 76 | 87 | 21 | selectivity towards LoxA over 12-LOX and 15-LOX-2 and not the other human isozymes | – | – |
| Fc1ccc(C(OCCN2CCN(CCCc3ccccc3)CC2)c2ccc(F)cc2)cc1 [NCGC00015300] | – | 41 | 48 | 65 | 83 | 13 | – | – | – |
| CCCCC/C=C\C/C=C\CCCCCCCCCC(=O)O [EDA] | – | – | – | – | – | – | – | 33(10) % | – |
| CC/C(=C(\c1ccccc1)c1ccc(OCCN(C)C)cc1)c1ccccc1 [NCGC00024928] | – | 79 | 39 | 73 | 82 | 8 | – | – | – |
| CCCCC/C=C\C/C=C\C/C=C\CCCCC(=O)O [GLA] | – | – | – | – | – | – | – | 44(10) % | – |
